Data: ChEMBL document CHEMBL2380219, “Physalin A induces apoptotic cell death and protective autophagy in HT1080 human fibrosarcoma cells” (J Nat Prod, 2013)

What was measured:
PBMC = assay: Cytotoxicity against human PBMC at 40 to 80 uM after 24 to 48 hrs by MTT assay; type: cell-based
Procedure, shortened: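 hPBMC from fresh blood of three healthy male volunteers, isolated on Ficoll-Hypaque (1.077 g/mL) at 900g for 30 min and washed, then seeded in complete RPMI-1640. Exposed to 10–80 μM for 24 and 48 h, with DMSO below 0.05%. MTT was read at 492 nm after formazan in DMSO. Inhibition % = (control−sample)/(control−blank)×100; mean ± SD, three independent experiments.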

HT-1080 = assay: Cytotoxicity against human HT1080 cells assessed as growth inhibition after 24 hrs by MTT assay; type: functional, cell-based; details: HT-1080, 24 h

## CC(=O)O[C@H]1C(=O)[C@@]2(C)[C@H]([C@H](OC(=O)c3ccccc3)[C@]3(O)C[C@H](OC(=O)[C@H](O)[C@@H](NC(=O)c4ccccc4)c4ccccc4)C(C)=C1C3(C)C)[C@]1(OC(C)=O)CO[C@@H]1C[C@@H]2O [PACLITAXEL]
PBMC
  Activity: Non-toxic
HT-1080
  IC50: 6 µM

## O=c1[nH]cc(F)c(=O)[nH]1 [FLUOROURACIL]
PBMC
  Activity: Non-toxic
HT-1080
  IC50: 70.8 µM
